Results pooled from the literature.
Target: MAP/microtubule affinity-regulating kinase 4 (MARK4, Homo sapiens, UniProt Q96L34)
Sequence (Q96L34 1-752, as in one of the studies): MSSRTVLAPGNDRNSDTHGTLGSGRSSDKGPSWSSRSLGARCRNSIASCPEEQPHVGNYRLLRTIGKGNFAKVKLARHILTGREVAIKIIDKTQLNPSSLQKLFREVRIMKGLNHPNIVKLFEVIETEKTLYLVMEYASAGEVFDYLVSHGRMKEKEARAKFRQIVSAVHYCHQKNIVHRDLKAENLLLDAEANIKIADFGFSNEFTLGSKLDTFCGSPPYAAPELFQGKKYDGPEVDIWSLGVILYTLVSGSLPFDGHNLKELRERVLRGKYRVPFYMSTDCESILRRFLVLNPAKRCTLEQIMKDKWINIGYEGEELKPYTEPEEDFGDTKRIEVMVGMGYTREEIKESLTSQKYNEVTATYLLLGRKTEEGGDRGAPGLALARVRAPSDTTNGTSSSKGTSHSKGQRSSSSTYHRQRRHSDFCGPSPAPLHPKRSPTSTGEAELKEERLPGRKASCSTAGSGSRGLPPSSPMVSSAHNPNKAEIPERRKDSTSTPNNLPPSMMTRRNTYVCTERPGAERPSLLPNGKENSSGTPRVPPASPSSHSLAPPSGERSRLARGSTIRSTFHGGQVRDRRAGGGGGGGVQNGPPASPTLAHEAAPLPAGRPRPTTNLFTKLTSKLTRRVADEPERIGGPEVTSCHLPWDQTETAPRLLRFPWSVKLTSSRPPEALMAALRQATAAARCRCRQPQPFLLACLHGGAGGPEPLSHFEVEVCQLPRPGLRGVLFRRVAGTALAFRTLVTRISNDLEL

SMILES | test | setting | remaining binding [%]
F[C@@H]1CCN(c2nccc(-c3cnn4ncccc34)n2)C1 | binding | 1 µM | 100
Nc1ncc2c(n1)-c1c([nH]c3ccc(C#CC4CC4)cc13)CCCC2 | binding, competition with immobilised ligand | 1 µM | 100
O=C(NCCCN1CCOCC1)c1ccc(Nc2ncc(Cl)c(-c3ccc(Cl)s3)n2)cc1 | binding, competition with immobilised ligand | 1 µM | 24
N[C@H]1CCN(c2nccc(-c3cnn4ncccc34)n2)C1 | binding | 1 µM | 100
COc1ncc2cc3ccccc3nc2c1C#N | cell-free assay, competition with immobilised ligand | 5 µM | 64
O=C1CCc2cc(Nc3cc(OC4CCOCC4)c([N+](=O)[O-])cc3Cl)ccc2N1 | cell-free assay, competition with immobilised ligand | 1 µM | 100
COc1cnc(Nc2cccc(S(N)(=O)=O)c2)nc1N1CCN(c2ccccc2)CC1 | binding, competition with immobilised ligand | 1 µM | 86
CNCc1ccccc1-c1csc([C@@H](C)Nc2nc(C)nc3cc(OC)c(OC)cc23)c1 | cell-free assay, competition with immobilised ligand | 1 µM | 100
CN(C)c1nccc(-c2cnn3ncccc23)n1 | binding | 1 µM | 100
O=C(c1ccc(Nc2nccc(-c3cc4ccccc4s3)n2)cc1)N1CCC(N2CCCC2)CC1 | binding, competition with immobilised ligand | 1 µM | 84
CC(=O)c1c(NS(C)(=O)=O)c2cc(-c3ccc(Cl)cc3)c(-c3ccc(Cl)cc3Cl)nc2n(C)c1=O | cell-free assay, competition with immobilised ligand | 1 µM | 100
CN(CCCC(F)(F)F)c1nccc(-c2cnn3ncccc23)n1 | binding | 1 µM | 90
CNC(=O)[C@@H]1CC[C@@H](n2c(-c3ccc4cnccc4c3)nc3ccc(C(=O)NCc4cccc(C(N)=O)c4)cc32)C1 | binding, competition with immobilised ligand | 1 µM | 98
CC(C)CC(=O)N1CCc2nc(-c3ccc(Br)cc3)nc(N(C)Cc3ccccc3)c2C1 | cell-free assay, competition with immobilised ligand | 0.1 µM | 100
O=C(Nc1c[nH]nc1C(=O)NC1CCNCC1)c1cc(F)cc(F)c1 | binding, competition with immobilised ligand | 1 µM | 100
CN(c1nccc(-c2cnn3ncccc23)n1)C1CC1 | binding | 1 µM | 76
COc1cc(-c2cn(C3CCc4ccccc4N(CC(F)(F)F)C3=O)nn2)ccc1-n1ccc(C)n1 (centres unmarked) | cell-free assay, competition with immobilised ligand | 1 µM | 100
O=C(NCCCN1CCOCC1)c1ccc(Nc2nccc(-c3cc4ccccc4s3)n2)cc1 | binding, competition with immobilised ligand | 1 µM | 60
Cc1c(NC(=O)c2cc(C(N)=O)nc3cc(F)ccc23)c(C(F)(F)F)nn1Cc1ccc(C(C)(C)C)cc1 | cell-free assay, competition with immobilised ligand | 1 µM | 97
CC1CCCN1c1nccc(-c2cnn3ncccc23)n1 (centres unmarked) | binding | 1 µM | 98
